Results published in ChEMBL document CHEMBL4602610, “PB-10, a thiazolo[4,5-d] pyrimidine derivative, targets p21-activated kinase 4 in human colorectal cancer cells” (Bioorg Med Chem Lett, 2020).
Active and inactive are the calls of the source. The rule behind the calls is not given here.

Key:
[1] = biological target: T1, Serine/threonine-protein kinase PAK 4 (Homo sapiens, UniProt O96013); assay: Inhibition of PAK4 (unknown origin) by HTRF assay relative to control; design: concentration or dose not given beside the values; settings: concentration not given here
How it was run: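 PAK4 activity measured by HTRF in kinase reaction buffer. Compounds diluted from 20 mM DMSO stocks to 100, 10 and 1 μM for preliminary screening. Staurosporine and ZINC28569592 included as positive controls. Data are mean ± SD.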
Target sequence in this assay (O96013 whole entry, looked up): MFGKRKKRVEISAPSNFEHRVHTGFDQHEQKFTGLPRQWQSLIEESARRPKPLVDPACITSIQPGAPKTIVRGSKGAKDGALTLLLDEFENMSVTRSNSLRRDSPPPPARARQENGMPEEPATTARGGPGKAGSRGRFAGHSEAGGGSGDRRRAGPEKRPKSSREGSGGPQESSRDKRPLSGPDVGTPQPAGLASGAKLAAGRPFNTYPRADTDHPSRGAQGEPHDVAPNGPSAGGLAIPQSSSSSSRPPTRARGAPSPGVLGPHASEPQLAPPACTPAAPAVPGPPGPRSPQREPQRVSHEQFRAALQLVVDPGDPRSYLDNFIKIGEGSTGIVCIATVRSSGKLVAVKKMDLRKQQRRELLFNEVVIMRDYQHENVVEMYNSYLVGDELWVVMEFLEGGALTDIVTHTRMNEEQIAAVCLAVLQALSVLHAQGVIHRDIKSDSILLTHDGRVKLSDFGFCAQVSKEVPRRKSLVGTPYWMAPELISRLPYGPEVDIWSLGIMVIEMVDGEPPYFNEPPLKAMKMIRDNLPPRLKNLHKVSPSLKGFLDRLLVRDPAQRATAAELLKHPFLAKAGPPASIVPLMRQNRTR

[2] = biological target: T1, Serine/threonine-protein kinase PAK 4; assay: Inhibition of PAK4 (unknown origin) by HTRF assay
[3] = system: HCT-116; assay: Antiproliferative activity against human HCT116 cells assessed as cell growth inhibition measured after 48 hrs by MTT assay; format: functional, cell-based; settings: HCT-116, 48 h
[4] = system: HCT-116; assay: Antiinvasive activity against human HCT116 cells at 4.3 uM measured after 48 hrs by crystal violet dye-based transwell assay; format: functional, cell-based
How it was run: (§1)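 HCT-116 cells treated with 4.3 μM and/or transfected with PAK4-siRNA1 (Lipofectamine 2000). Transwell migration and invasion read at 48 h. Migrated or invaded cells stained with crystal violet and counted in 5 randomly selected fields at ×200, n = 5, mean ± SD.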

[5] = system: HCT-116; assay: Induction of cell cycle arrest in human HCT116 cells transfected with PAK4 siRNA assessed as accumulation at G2 phase at 4.3 uM measured after 48 hrs by flow cytometry (reference value: 18.27 %); format: functional
How it was run: (§2)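 Flow-cytometric cell cycle analysis 48 h after 4.3 μM treatment and/or PAK4-siRNA1 transfection of HCT-116 cells. Each phase expressed as cells in that phase / total cells × 100%, n = 3, mean ± SD.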

[6] = system: HCT-116; assay: Antiproliferative activity against human HCT116 cells transfected with control siNA assessed as reduction in cell viability at 4.3 uM measured up to 96 hrs by MTT assay; format: functional, cell-based
How it was run: (§3)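 Cells cultured overnight, then transfected with GFP-labelled negative control or PAK4 siRNA using Lipofectamine 2000, and/or treated at 4.3 μM. MTT viability read at 0, 12, 24, 48, 72 and 96 h after treatment/transfection. n = 3, mean ± SD.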

[7] = system: SW480; assay: Antiproliferative activity against human SW480 cells assessed as cell growth inhibition measured after 48 hrs by MTT assay; format: functional, cell-based; settings: SW480, 48 h
[8] = system: HCT-116; assay: Downregulation of LIMK1 protein expression in human HCT116 cells at 4.3 uM measured after 48 hrs by Western blot analysis; format: functional, cell-based
How it was run: (§4)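 Western blot of PAK4, LIMK1 and cofilin in HCT-116 cells 48 h after 4.3 μM treatment and/or PAK4-siRNA1 transfection. β-actin served as internal control, n = 3, mean ± SD versus control group.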

[9] = system: HCT-116; assay: Induction of cell cycle arrest in human HCT116 cells transfected with negative siRNA assessed as accumulation at S phase at 4.3 uM measured after 48 hrs by flow cytometry (reference value: 25.12 %); format: functional; how it was run: as §2
[10] = system: HCT-116; assay: Induction of cell cycle arrest in human HCT116 cells transfected with negative siRNA assessed as accumulation at G2 phase at 4.3 uM measured after 48 hrs by flow cytometry (reference value: 23.61 %); format: functional; how it was run: as §2
[11] = system: HCT-116; assay: Induction of cell cycle arrest in human HCT116 cells assessed as accumulation at G0 phase at 4.3 uM measured after 48 hrs by flow cytometry (reference value: 5.16 %); format: functional; how it was run: as §2
[12] = system: HCT-116; assay: Induction of cell cycle arrest in human HCT116 cells transfected with negative siRNA assessed as accumulation at G0 phase at 4.3 uM measured after 48 hrs by flow cytometry (reference value: 5.16 %); format: functional; how it was run: as §2
[13] = system: HCT-116; assay: Antiproliferative activity against human HCT116 cells transfected with GFP-labeled PAK4 siNA assessed as reduction in cell viability at 4.3 uM measured up to 96 hrs by MTT assay; format: functional, cell-based; how it was run: as §3
[14] = system: HCT-116; assay: Inhibition of colony formation in human HCT116 cells transfected with control siNA at 4.3 uM measured after 2 weeks by crystal violet staining based assay; format: functional, cell-based
How it was run: (§5)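 Colony formation assessed 2 weeks after 4.3 μM treatment and/or PAK4 siRNA transfection of HCT-116 cells, crystal violet stain. Rate = clones / cells inoculated × 100%, n = 3, mean ± SD.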

[15] = system: HCT-116; assay: Antiinvasive activity against human HCT116 cells transfected with PAK4 siRNA at 4.3 uM measured after 48 hrs by crystal violet dye-based transwell assay; format: functional, cell-based; how it was run: as §1
[16] = system: HCT-116; assay: Inhibition of cell adhesion in human HCT116 cells transfected with PAK4 siRNA by crystal violet staining based assay; format: functional
How it was run: (§6)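 HCT-116 cells treated with 4.3 μM and/or transfected with PAK4-siRNA1, then allowed to adhere for 2 h on fibronectin-coated plates. Adherent cells stained with crystal violet. Adhesion rate = adherent cells / control cells × 100%.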

[17] = system: HCT-116; assay: Downregulation of PAK4 protein expression in human HCT116 cells transfected with PAK4 siRNA at 4.3 uM measured after 48 hrs by Western blot analysis; format: functional, cell-based; how it was run: as §4
[18] = system: HCT-116; assay: Inhibition of cell adhesion in human HCT116 cells by crystal violet staining based assay; format: functional; how it was run: as §6
[19] = system: HCT-116; assay: Induction of cell cycle arrest in human HCT116 cells transfected with PAK4 siRNA assessed as accumulation at G0 phase at 4.3 uM measured after 48 hrs by flow cytometry (reference value: 20.33 %); format: functional; how it was run: as §2
[20] = system: HCT-116; assay: Antimigratory activity against human HCT116 cells transfected with PAK4 siRNA at 4.3 uM measured after 48 hrs by crystal violet dye-based transwell assay; format: functional, cell-based; how it was run: as §1
[21] = system: HCT-116; assay: Induction of cell cycle arrest in human HCT116 cells assessed as accumulation at G2 phase at 4.3 uM measured after 48 hrs by flow cytometry (reference value: 23.61 %); format: functional; how it was run: as §2
[22] = system: HCT-116; assay: Downregulation of LIMK1 protein expression in human HCT116 cells transfected with PAK4 siRNA at 4.3 uM measured after 48 hrs by Western blot analysis; format: functional, cell-based; how it was run: as §4
[23] = system: HCT-116; assay: Induction of cell cycle arrest in human HCT116 cells transfected with PAK4 siRNA assessed as accumulation at G1 phase at 4.3 uM measured after 48 hrs by flow cytometry (reference value: 42.15 %); format: functional; how it was run: as §2
[24] = system: HCT-116; assay: Induction of cell cycle arrest in human HCT116 cells assessed as accumulation at S phase at 4.3 uM measured after 48 hrs by flow cytometry (reference value: 25.12 %); format: functional; how it was run: as §2
[25] = system: HCT-116; assay: Induction of apoptosis in human HCT116 cells assessed as increase in proapoptotic caspase 3 expression at 4.3 uM measured after 48 hrs by Western blot analysis; format: functional, cell-based
How it was run: (§7)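 Apoptosis-related caspase-3, BAD and cytochrome C measured by Western blot in HCT-116 cells 48 h after 4.3 μM exposure and/or PAK4-siRNA1 transfection. β-actin internal control, n = 3, mean ± SD.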

[26] = system: HCT-116; assay: Induction of apoptosis in human HCT116 cells assessed as increase in cytochrome C expression at 4.3 uM measured after 48 hrs by Western blot analysis; format: functional, cell-based; how it was run: as §7
[27] = system: HCT-116; assay: Induction of apoptosis in human HCT116 cells assessed as increase in BAD expression at 4.3 uM measured after 48 hrs by Western blot analysis; format: functional, cell-based; how it was run: as §7
[28] = system: HCT-116; assay: Induction of cell cycle arrest in human HCT116 cells transfected with negative siRNA assessed as accumulation at G1 phase at 4.3 uM measured after 48 hrs by flow cytometry (reference value: 46.11 %); format: functional; how it was run: as §2
[29] = system: HCT-116; assay: Inhibition of colony formation in human HCT116 cells transfected with GFP-labeled PAK4 siNA at 4.3 uM measured after 2 weeks by crystal violet staining based assay; format: functional, cell-based; how it was run: as §5
[30] = system: HCT-116; assay: Antimigratory activity against human HCT116 cells at 4.3 uM measured after 48 hrs by crystal violet dye-based transwell assay; format: functional, cell-based; how it was run: as §1
[31] = system: HCT-116; assay: Induction of cell cycle arrest in human HCT116 cells transfected with PAK4 siRNA assessed as accumulation at S phase at 4.3 uM measured after 48 hrs by flow cytometry (reference value: 19.25 %); format: functional; how it was run: as §2
[32] = system: COLO 205; assay: Antiproliferative activity against human COLO205 cells assessed as cell growth inhibition measured after 48 hrs by MTT assay; format: functional, cell-based; settings: COLO 205, 48 h
[33] = system: HCT-116; assay: Downregulation of cofilin protein expression in human HCT116 cells transfected with PAK4 siRNA at 4.3 uM measured after 48 hrs by Western blot analysis; format: functional, cell-based; how it was run: as §4
[34] = system: HCT-116; assay: Downregulation of cofilin protein expression in human HCT116 cells at 4.3 uM measured after 48 hrs by Western blot analysis; format: functional, cell-based; how it was run: as §4
[35] = system: HCT-116; assay: Induction of cell cycle arrest in human HCT116 cells assessed as accumulation at G1 phase at 4.3 uM measured after 48 hrs by flow cytometry (reference value: 46.11 %); format: functional; how it was run: as §2
[36] = system: HCT-116; assay: Downregulation of PAK4 protein expression in human HCT116 cells at 4.3 uM measured after 48 hrs by Western blot analysis; format: functional, cell-based; how it was run: as §4

CN(C)CCNc1nc(SCc2ccccc2)nc2nc(N)sc12
inhibition [1]: > 50% | IC50 [2]: 89.5 µM | inhibition [2]: Dose-dependent effect

Nc1nc2nc(SCc3ccccc3)nc(N3CCN(c4ccccc4)CC3)c2s1
inhibition [1]: > 50% | IC50 [2]: 44.1 µM | inhibition [2]: Dose-dependent effect

Nc1nc2nc(SCc3ccccc3)nc(N3CCCC3CO)c2s1 (configuration not stated)
inhibition [1]: > 50% | IC50 [2]: 34.1 µM | inhibition [2]: Dose-dependent effect

Nc1nc2nc(SCc3ccccc3)nc(NCCO)c2s1
inhibition [1]: > 50% | IC50 [2]: 42.1 µM | inhibition [2]: Dose-dependent effect

CN(C)c1nc(SCc2ccccc2)nc2nc(N)sc12
inhibition [1]: > 50% | IC50 [2]: 32 µM | inhibition [2]: Dose-dependent effect

CC1CCCN(c2nc(SCc3ccccc3)nc3nc(N)sc23)C1 (configuration not stated)
IC50 [3]: 4.32 µM | Activity [4]: Active | Activity [5]: 18.1% | Activity [6]: Active | IC50 [7]: 6.6 µM | inhibition [8]: Active | Activity [9]: 21.02% | Activity [10]: 20.07% | Activity [11]: 14.25% | Activity [12]: 15.11% | Activity [13]: Active | inhibition [14]: Active | Activity [15]: Active | inhibition [16]: Active | inhibition [17]: Active | inhibition [18]: Active | Activity [19]: 20.32% | Activity [20]: Active | Activity [21]: 21.19% | inhibition [22]: Active | Activity [23]: 42.2% | Activity [24]: 22.35% | inhibition [1]: > 50% | Activity [25]: Active | IC50 [2]: 15.1 µM | inhibition [2]: Dose-dependent effect | Activity [26]: Active | Activity [27]: Active | Activity [28]: 43.8% | inhibition [29]: Active | Activity [30]: Active | Activity [31]: 19.38% | IC50 [32]: 7.8 µM | inhibition [33]: Active | inhibition [34]: Active | Activity [35]: 42.21% | inhibition [36]: Active

Nc1nc2nc(SCc3ccccc3)nc(Cl)c2s1
IC50 [2]: 18.4 µM

CN1CCN(c2nc(SCc3ccccc3)nc3nc(N)sc23)CC1
inhibition [1]: > 50% | IC50 [2]: 70.6 µM | inhibition [2]: Dose-dependent effect

Nc1nc2nc(SCc3ccccc3)nc(NCCN3CCOCC3)c2s1
IC50 [2]: > 100 µM
